These compounds were tested on Bacillus subtilis (assay: Antibacterial activity against Bacillus subtilis at 50 mg/disk after 24 to 28 hrs by agar disk diffusion method). Conditions: not given.
Assay type: functional

How did the “diameter of the inhibition zone (DIZ)” value turn out when `CSc1nc2c(c(=O)n1C)C(c1ccc([N+](=O)[O-])cc1)C1=C(CC(C)(C)CC1=O)N2` (stereo unspecified) was run?
Its value is 15 mm.

How did the “diameter of the inhibition zone (DIZ)” value turn out when `CC1(C)CC(=O)C2=C(C1)Nc1nc3[nH]nc(-c4ccc(Cl)cc4)n3c(=O)c1C2c1ccc([N+](=O)[O-])cc1` (stereo unspecified) was run?
Its value is 18 mm.

Which “diameter of the inhibition zone (DIZ)” value does the source give for `CSc1nc2c(c(=O)[nH]1)C(c1ccc([N+](=O)[O-])cc1)C1=C(CC(C)(C)CC1=O)N2[C@@H]1O[C@H](COC(C)=O)[C@@H](OC(C)=O)[C@H](OC(C)=O)[C@H]1OC(C)=O` (stereo partly specified) here?
The value was 20 mm.

What follows are compounds tested on Lactococcus lactis (assay: Antibacterial activity against Streptococcus lactis at 50 mg/disk after 24 to 28 hrs by agar disk diffusion method). Conditions: not given.
Assay type: functional

How did the “diameter of the inhibition zone (DIZ)” value turn out when `CSc1nc2c(c(=O)n1C)C(c1ccc([N+](=O)[O-])cc1)C1=C(CC(C)(C)CC1=O)N2` (stereo unspecified) was run?
Its value is 13 mm.

With `CC1(C)CC(=O)C2=C(C1)Nc1nc3[nH]nc(-c4ccc(Cl)cc4)n3c(=O)c1C2c1ccc([N+](=O)[O-])cc1` (stereo unspecified) as the compound, how does the “diameter of the inhibition zone (DIZ)” value read?
Its value is 15 mm.

`CSc1nc2c(c(=O)[nH]1)C(c1ccc([N+](=O)[O-])cc1)C1=C(CC(C)(C)CC1=O)N2[C@@H]1O[C@H](COC(C)=O)[C@@H](OC(C)=O)[C@H](OC(C)=O)[C@H]1OC(C)=O` (stereo partly specified) was tested. Which “diameter of the inhibition zone (DIZ)” value did it give?
Its value is 20 mm.

What follows are compounds tested on Escherichia coli (assay: Antibacterial activity against Escherichia coli at 50 mg/disk after 24 to 28 hrs by agar disk diffusion method). Conditions: not given.
Assay type: functional

How did the “diameter of the inhibition zone (DIZ)” value turn out when `CSc1nc2c(c(=O)n1C)C(c1ccc([N+](=O)[O-])cc1)C1=C(CC(C)(C)CC1=O)N2` (stereo unspecified) was run?
Its value is 15 mm.

How did the “diameter of the inhibition zone (DIZ)” value turn out when `CC1(C)CC(=O)C2=C(C1)Nc1nc3[nH]nc(-c4ccc(Cl)cc4)n3c(=O)c1C2c1ccc([N+](=O)[O-])cc1` (stereo unspecified) was run?
Its value is 18 mm.

For `CSc1nc2c(c(=O)[nH]1)C(c1ccc([N+](=O)[O-])cc1)C1=C(CC(C)(C)CC1=O)N2[C@@H]1O[C@H](COC(C)=O)[C@@H](OC(C)=O)[C@H](OC(C)=O)[C@H]1OC(C)=O` (stereo partly specified), which “diameter of the inhibition zone (DIZ)” value is on record?
The value was 23 mm.

What follows are compounds tested on Pseudomonas aeruginosa (assay: Antibacterial activity against Pseudomonas aeruginosa at 50 mg/disk after 24 to 28 hrs by agar disk diffusion method). Conditions: not given.
Assay type: functional

`CSc1nc2c(c(=O)n1C)C(c1ccc([N+](=O)[O-])cc1)C1=C(CC(C)(C)CC1=O)N2` (stereo unspecified) was tested. Which “diameter of the inhibition zone (DIZ)” value did it give?
The value was 14 mm.

Which “diameter of the inhibition zone (DIZ)” value does the source give for `CC1(C)CC(=O)C2=C(C1)Nc1nc3[nH]nc(-c4ccc(Cl)cc4)n3c(=O)c1C2c1ccc([N+](=O)[O-])cc1` (stereo unspecified) here?
The value was 17 mm.

For `CSc1nc2c(c(=O)[nH]1)C(c1ccc([N+](=O)[O-])cc1)C1=C(CC(C)(C)CC1=O)N2[C@@H]1O[C@H](COC(C)=O)[C@@H](OC(C)=O)[C@H](OC(C)=O)[C@H]1OC(C)=O` (stereo partly specified), which “diameter of the inhibition zone (DIZ)” value is on record?
The value was 22 mm.

These compounds were tested on Candida albicans (assay: Antifungal activity against Candida albicans at 50 mg/disk after 5 days by agar disk diffusion method). Conditions: not given.
Assay type: functional

Which “diameter of the inhibition zone (DIZ)” value does the source give for `CSc1nc2c(c(=O)n1C)C(c1ccc([N+](=O)[O-])cc1)C1=C(CC(C)(C)CC1=O)N2` (stereo unspecified) here?
Its value is 8 mm.

`CC1(C)CC(=O)C2=C(C1)Nc1nc3[nH]nc(-c4ccc(Cl)cc4)n3c(=O)c1C2c1ccc([N+](=O)[O-])cc1` (stereo unspecified) was tested. Which “diameter of the inhibition zone (DIZ)” value did it give?
Its value is 9 mm.

How did the “diameter of the inhibition zone (DIZ)” value turn out when `CSc1nc2c(c(=O)[nH]1)C(c1ccc([N+](=O)[O-])cc1)C1=C(CC(C)(C)CC1=O)N2[C@@H]1O[C@H](COC(C)=O)[C@@H](OC(C)=O)[C@H](OC(C)=O)[C@H]1OC(C)=O` (stereo partly specified) was run?
Its value is 8 mm.

Each compound was assayed on Nakaseomyces glabratus (assay: Antifungal activity against Candida glabrata at 50 mg/disk after 5 days by agar disk diffusion method). Conditions: not given.
Assay type: functional

For `CSc1nc2c(c(=O)n1C)C(c1ccc([N+](=O)[O-])cc1)C1=C(CC(C)(C)CC1=O)N2` (stereo unspecified), which “diameter of the inhibition zone (DIZ)” value is on record?
The value was 6 mm.

For `CC1(C)CC(=O)C2=C(C1)Nc1nc3[nH]nc(-c4ccc(Cl)cc4)n3c(=O)c1C2c1ccc([N+](=O)[O-])cc1` (stereo unspecified), which “diameter of the inhibition zone (DIZ)” value is on record?
Its value is 7 mm.

`CSc1nc2c(c(=O)[nH]1)C(c1ccc([N+](=O)[O-])cc1)C1=C(CC(C)(C)CC1=O)N2[C@@H]1O[C@H](COC(C)=O)[C@@H](OC(C)=O)[C@H](OC(C)=O)[C@H]1OC(C)=O` (stereo partly specified) was tested. Which “diameter of the inhibition zone (DIZ)” value did it give?
Its value is 8 mm.

The compounds below were run on HepG2 (assay: Antitumor activity against human HepG2 cells xenografted in Swiss albino mouse assessed as increase of mouse survival at 10 ug/kg, ip for 10 days (reference value: 22 +/- 1.90 day)). Conditions: not given.
Assay type: functional

Which Survival does the source give for `CSc1nc2c(c(=O)n1C)C(c1ccc([N+](=O)[O-])cc1)C1=C(CC(C)(C)CC1=O)N2` (stereo unspecified) here?
Its Survival is 34 days.

For `CC1(C)CC(=O)C2=C(C1)Nc1nc3[nH]nc(-c4ccc(Cl)cc4)n3c(=O)c1C2c1ccc([N+](=O)[O-])cc1` (stereo unspecified), which Survival is on record?
Its Survival is 36 days.

With `CSc1nc2c(c(=O)[nH]1)C(c1ccc([N+](=O)[O-])cc1)C1=C(CC(C)(C)CC1=O)N2[C@@H]1O[C@H](COC(C)=O)[C@@H](OC(C)=O)[C@H](OC(C)=O)[C@H]1OC(C)=O` (stereo partly specified) as the compound, how does the Survival read?
Its Survival is 36 days.

What follows are compounds tested on HepG2 (assay: Antitumor activity against human HepG2 cells xenografted in Swiss albino mouse assessed as increase mouse life span at 10 ug/kg, ip for 10 days relative to control). Conditions: not given.
Assay type: functional

How did the Activity turn out when `CSc1nc2c(c(=O)n1C)C(c1ccc([N+](=O)[O-])cc1)C1=C(CC(C)(C)CC1=O)N2` (stereo unspecified) was run?
The Activity was 50%.

For `CC1(C)CC(=O)C2=C(C1)Nc1nc3[nH]nc(-c4ccc(Cl)cc4)n3c(=O)c1C2c1ccc([N+](=O)[O-])cc1` (stereo unspecified), which Activity is on record?
The Activity was 51%.

With `CSc1nc2c(c(=O)[nH]1)C(c1ccc([N+](=O)[O-])cc1)C1=C(CC(C)(C)CC1=O)N2[C@@H]1O[C@H](COC(C)=O)[C@@H](OC(C)=O)[C@H](OC(C)=O)[C@H]1OC(C)=O` (stereo partly specified) as the compound, how does the Activity read?
Its Activity is 66%.

Each compound was assayed on HeLa (assay: Antitumor activity against human HeLa cells xenografted in Swiss albino mouse assessed as increase of mouse survival at 10 ug/kg, ip for 10 days (reference value: 22 +/- 1.90 day)). Conditions: not given.
Assay type: functional

How did the Survival turn out when `CSc1nc2c(c(=O)n1C)C(c1ccc([N+](=O)[O-])cc1)C1=C(CC(C)(C)CC1=O)N2` (stereo unspecified) was run?
The Survival was 28 days.

For `CC1(C)CC(=O)C2=C(C1)Nc1nc3[nH]nc(-c4ccc(Cl)cc4)n3c(=O)c1C2c1ccc([N+](=O)[O-])cc1` (stereo unspecified), which Survival is on record?
Its Survival is 34 days.

For `CSc1nc2c(c(=O)[nH]1)C(c1ccc([N+](=O)[O-])cc1)C1=C(CC(C)(C)CC1=O)N2[C@@H]1O[C@H](COC(C)=O)[C@@H](OC(C)=O)[C@H](OC(C)=O)[C@H]1OC(C)=O` (stereo partly specified), which Survival is on record?
The Survival was 37 days.

These compounds were tested on HeLa (assay: Antitumor activity against human HeLa cells xenografted in Swiss albino mouse assessed as increase mouse life span at 10 ug/kg, ip for 10 days relative to control). Conditions: not given.
Assay type: functional

How did the Activity turn out when `CSc1nc2c(c(=O)n1C)C(c1ccc([N+](=O)[O-])cc1)C1=C(CC(C)(C)CC1=O)N2` (stereo unspecified) was run?
Its Activity is 48%.

Which Activity does the source give for `CC1(C)CC(=O)C2=C(C1)Nc1nc3[nH]nc(-c4ccc(Cl)cc4)n3c(=O)c1C2c1ccc([N+](=O)[O-])cc1` (stereo unspecified) here?
Its Activity is 57%.

Which Activity does the source give for `CSc1nc2c(c(=O)[nH]1)C(c1ccc([N+](=O)[O-])cc1)C1=C(CC(C)(C)CC1=O)N2[C@@H]1O[C@H](COC(C)=O)[C@@H](OC(C)=O)[C@H](OC(C)=O)[C@H]1OC(C)=O` (stereo partly specified) here?
Its Activity is 61%.

The compounds below were run on Mus musculus (assay: Acute toxicity in human HepG2 cells xenografted ip dosed Swiss albino mouse assessed as mortality measured up to 2 weeks). Conditions: in vivo, 336 h.
Assay type: organism-based
Procedure, shortened: (§1)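 Adult Swiss albino mice were fasted 12 h and randomised into groups of 10. Each group got one i.p. dose from a graded series, given at 1 ml/kg body weight; controls got vehicle alone. Food and water were returned right after dosing. Mortality was followed for up to two weeks, and LD50 was taken as the dose giving 50% mortality.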

How did the LD50 turn out when `CSc1nc2c(c(=O)n1C)C(c1ccc([N+](=O)[O-])cc1)C1=C(CC(C)(C)CC1=O)N2` (stereo unspecified) was run?
The LD50 was 98 µg/kg.

For `CC1(C)CC(=O)C2=C(C1)Nc1nc3[nH]nc(-c4ccc(Cl)cc4)n3c(=O)c1C2c1ccc([N+](=O)[O-])cc1` (stereo unspecified), which LD50 is on record?
The LD50 was 95 µg/kg.

How did the LD50 turn out when `CSc1nc2c(c(=O)[nH]1)C(c1ccc([N+](=O)[O-])cc1)C1=C(CC(C)(C)CC1=O)N2[C@@H]1O[C@H](COC(C)=O)[C@@H](OC(C)=O)[C@H](OC(C)=O)[C@H]1OC(C)=O` (stereo partly specified) was run?
Its LD50 is 109 µg/kg.

What follows are compounds tested on Mus musculus (assay: Acute toxicity in human HeLa cells xenografted ip dosed Swiss albino mouse assessed as mortality measured up to 2 weeks). Conditions: in vivo, 336 h.
Assay type: organism-based
Procedure, shortened: as §1

For `CSc1nc2c(c(=O)n1C)C(c1ccc([N+](=O)[O-])cc1)C1=C(CC(C)(C)CC1=O)N2` (stereo unspecified), which LD50 is on record?
Its LD50 is 111 µg/kg.

With `CC1(C)CC(=O)C2=C(C1)Nc1nc3[nH]nc(-c4ccc(Cl)cc4)n3c(=O)c1C2c1ccc([N+](=O)[O-])cc1` (stereo unspecified) as the compound, how does the LD50 read?
Its LD50 is 89 µg/kg.

How did the LD50 turn out when `CSc1nc2c(c(=O)[nH]1)C(c1ccc([N+](=O)[O-])cc1)C1=C(CC(C)(C)CC1=O)N2[C@@H]1O[C@H](COC(C)=O)[C@@H](OC(C)=O)[C@H](OC(C)=O)[C@H]1OC(C)=O` (stereo partly specified) was run?
The LD50 was 111 µg/kg.

Reference: ChEMBL document CHEMBL1649351, “Synthesis, in vitro antimicrobial and in vivo antitumor evaluation of novel pyrimidoquinolines and its nucleoside derivatives” (Eur J Med Chem, 2011)
